In ChEMBL document CHEMBL1914423, “New imidazo[2,1-b]thiazole derivatives: synthesis, in vitro anticancer evaluation, and in silico studies” (Eur J Med Chem, 2011):

Experiments:
[1] = Antiproliferative activity against human A375P cells after 48 hrs by MTT assay; format: functional, cell-based
Outline: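 A375P cells in DMEM with 10% FBS at 37 °C, 5% CO2. Seeded at 5×10³ cells/well, held 24 h, then treated with 12-point 3-fold serial dilutions for 48 h. Viability by MTT reduction. IC50 values are means of triplicate experiments.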

CCRF-CEM = assay: Anticancer activity against human CCRF-CEM cells assessed as cell growth at 10^-5 M after 48 hrs by SRB assay; format: functional; conditions: read-out: Activity
Outline: (§1)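 NCI-60 single-dose screen at one concentration. Cells grown in RPMI 1640 with 5% FBS and 2 mM L-glutamine, plated at 5000–40,000 cells/well, and pre-incubated 24 h at 37 °C in 5% CO2 before DMSO-dissolved drug was added. Cells fixed with TCA, SRB-stained, absorbance read at 515 nm. Percent growth calculated against time-zero and untreated control plates.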

HL-60(TB) = assay: Anticancer activity against human HL-60(TB) cells assessed as cell growth at 10^-5 M after 48 hrs by SRB assay; format: functional; conditions: HL-60, 48 h, read-out: Activity
Outline: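 NCI-60 single-dose screen. Cells in RPMI 1640 with 5% FBS and 2 mM L-glutamine were plated at 5000–40,000 cells/well and preincubated 24 h at 37 °C before one compound concentration. Time-zero plates were TCA-fixed at drug addition. For suspension cells, settled cells were fixed with cold TCA, then SRB-stained and read at 515 nm. Percent growth was calculated from time-zero, control and treated absorbances.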

K562 = assay: Anticancer activity against human K562 cells assessed as cell growth at 10^-5 M after 48 hrs by SRB assay; format: functional; conditions: K562, 48 h, read-out: Activity; outline: as §1
SR = assay: Anticancer activity against human SR cells assessed as cell growth at 10^-5 M after 48 hrs by SRB assay; format: functional; conditions: read-out: Activity
Outline: (§2)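 NCI-60 single-dose screen: cells in RPMI 1640 with 5% FBS and 2 mM L-glutamine, plated at 5000–40,000 cells/well by doubling time, and preincubated 24 h at 37 °C. Compound given at one concentration from DMSO stock. Cells TCA-fixed and SRB-stained, absorbance at 515 nm. Percent growth relative to time-zero and untreated controls; inhibition % = 100 − growth %.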

A549 = assay: Anticancer activity against human A549 cells assessed as cell growth at 10^-5 M after 48 hrs by SRB assay; format: functional; conditions: A549, 48 h, read-out: Activity; outline: as §1
EKVX = assay: Anticancer activity against human EKVX cells assessed as cell growth at 10^-5 M after 48 hrs by SRB assay; format: functional; conditions: read-out: Activity; outline: as §1
HOP-62 = assay: Anticancer activity against human HOP62 cells assessed as cell growth at 10^-5 M after 48 hrs by SRB assay; format: functional; conditions: HOP-62, 48 h, read-out: Activity; outline: as §1
NCI-H460 = assay: Anticancer activity against human NCI-H460 cells assessed as cell growth at 10^-5 M after 48 hrs by SRB assay; format: functional; conditions: NCI-H460, 48 h, read-out: Activity
COLO 205 = assay: Anticancer activity against human COLO205 cells assessed as cell growth at 10^-5 M after 48 hrs by SRB assay; format: functional; conditions: COLO 205, 48 h, read-out: Activity; outline: as §1
HT-29 = assay: Anticancer activity against human HT-29 cells assessed as cell growth at 10^-5 M after 48 hrs by SRB assay; format: functional; conditions: HT-29, 48 h, read-out: Activity; outline: as §1
SF-295 = assay: Anticancer activity against human SF295 cells assessed as cell growth at 10^-5 M after 48 hrs by SRB assay; format: functional; conditions: SF-295, 48 h, read-out: Activity
SNB-75 = assay: Anticancer activity against human SNB75 cells assessed as cell growth at 10^-5 M after 48 hrs by SRB assay; format: functional; conditions: SNB-75, 48 h, read-out: Activity; outline: as §2
LOX IMVI = assay: Anticancer activity against human LOXIMVI cells assessed as cell growth at 10^-5 M after 48 hrs by SRB assay; format: functional; conditions: read-out: Activity; outline: as §1
Malme-3M = assay: Anticancer activity against human MALME-3M cells assessed as cell growth at 10^-5 M after 48 hrs by SRB assay; format: functional; conditions: read-out: Activity; outline: as §1
M14 = assay: Anticancer activity against human M14 cells assessed as cell growth at 10^-5 M after 48 hrs by SRB assay; format: functional; conditions: M14, 48 h, read-out: Activity; outline: as §1
SK-MEL-5 = assay: Anticancer activity against human SK-MEL-5 cells assessed as cell growth at 10^-5 M after 48 hrs by SRB assay; format: functional; conditions: SK-MEL-5, 48 h, read-out: Activity
IGROV-1 = assay: Anticancer activity against human IGROV1 cells assessed as cell growth at 10^-5 M after 48 hrs by SRB assay; format: functional; conditions: IGROV-1, 48 h, read-out: Activity; outline: as §1
OVCAR-4 = assay: Anticancer activity against human OVCAR4 cells assessed as cell growth at 10^-5 M after 48 hrs by SRB assay; format: functional; conditions: OVCAR-4, 48 h, read-out: Activity
NCI/ADR-RES = assay: Anticancer activity against human NCI/ADR-RES cells assessed as cell growth at 10^-5 M after 48 hrs by SRB assay; format: functional; conditions: read-out: Activity
SK-OV-3 = assay: Anticancer activity against human SKOV3 cells assessed as cell growth at 10^-5 M after 48 hrs by SRB assay; format: functional; conditions: SK-OV-3, 48 h, read-out: Activity
786-0 = assay: Anticancer activity against human 786-0 cells assessed as cell growth at 10^-5 M after 48 hrs by SRB assay; format: functional; conditions: 786-0, 48 h, read-out: Activity; outline: as §1
ACHN = assay: Anticancer activity against human ACHN cells assessed as cell growth at 10^-5 M after 48 hrs by SRB assay; format: functional; conditions: read-out: Activity; outline: as §1
DU-145 = assay: Anticancer activity against human DU145 cells assessed as cell growth at 10^-5 M after 48 hrs by SRB assay; format: functional; conditions: DU-145, 48 h, read-out: Activity; outline: as §1
MCF7 = assay: Anticancer activity against human MCF7 cells assessed as cell growth at 10^-5 M after 48 hrs by SRB assay; format: functional; conditions: MCF7, 48 h, read-out: Activity; outline: as §1
MDA-MB-231 = assay: Anticancer activity against human MDA-MB-231 cells assessed as cell growth at 10^-5 M after 48 hrs by SRB assay; format: functional; conditions: MDA-MB-231, 48 h, read-out: Activity; outline: as §1
T47D = assay: Anticancer activity against human T47D cells assessed as cell growth at 10^-5 M after 48 hrs by SRB assay; format: functional; conditions: read-out: Activity; outline: as §2
MDA-MB-468 = assay: Anticancer activity against human MDA-MB-468 cells assessed as cell growth at 10^-5 M after 48 hrs by SRB assay; format: functional; conditions: MDA-MB-468, 48 h, read-out: Activity

Compound | IC50 [1] | growth at 10 µM (CCRF-CEM) | growth at 10 µM (HL-60(TB)) | growth at 10 µM (K562) | growth at 10 µM (SR) | growth at 10 µM (A549) | growth at 10 µM (EKVX) | growth at 10 µM (HOP-62) | growth at 10 µM (NCI-H460) | growth at 10 µM (COLO 205) | growth at 10 µM (HT-29) | growth at 10 µM (SF-295) | growth at 10 µM (SNB-75) | growth at 10 µM (LOX IMVI) | growth at 10 µM (Malme-3M) | growth at 10 µM (M14) | growth at 10 µM (SK-MEL-5) | growth at 10 µM (IGROV-1) | growth at 10 µM (OVCAR-4) | growth at 10 µM (NCI/ADR-RES) | further results
COc1cccc(-c2nc3sccn3c2-c2ccnc(NCCNC(=O)Nc3ccccc3)n2)c1 | > 10 µM | 44.4% | 122% | 99.4% | 93.1% | 101% | 113% | 129% | 115% | 100% | 87.5% | 110% | 90.8% | 102% | 112% | 99.1% | 81.9% | 97.9% | 106% | 96.1% | growth at 10 µM (SK-OV-3): 99%; growth at 10 µM (786-0): 96.8%; growth at 10 µM (ACHN): 95.5%; growth at 10 µM (DU-145): 102%; growth at 10 µM (MCF7): 96.2%; growth at 10 µM (MDA-MB-231): 103%; growth at 10 µM (T47D): 82.5%; growth at 10 µM (MDA-MB-468): 101%
COc1cccc(-c2nc3sccn3c2-c2ccnc(NCCNC(=O)Nc3cccc(C(F)(F)F)c3)n2)c1 | 5.3 µM | 27% | 62.8% | 39.9% | 38.5% | 44.4% | 61.5% | 98.9% | 45.1% | 57.6% | 44.1% | 37.7% | 71.8% | 44.3% | 85.1% | 39.2% | 51.5% | 50.9% | 91.1% | 27.2% | growth at 10 µM (SK-OV-3): 78.6%; growth at 10 µM (786-0): 65.6%; growth at 10 µM (ACHN): 46.2%; growth at 10 µM (DU-145): 79.8%; growth at 10 µM (MCF7): 54.8%; growth at 10 µM (MDA-MB-231): 43.6%; growth at 10 µM (T47D): 42.9%; growth at 10 µM (MDA-MB-468): 39.6%
O=C(NCCNc1nccc(-c2c(-c3cccc(O)c3)nc3sccn23)n1)Nc1ccccc1 | > 10 µM | 46% | 95.1% | 70.6% | 90.1% | 90.7% | 118% | 150% | 102% | 69.3% | 61.9% | 99.5% | 71.6% | 79.6% | 36.1% | 24% | 69.3% | 99.9% | 123% | 101% | growth at 10 µM (SK-OV-3): 92.3%; growth at 10 µM (786-0): 100%; growth at 10 µM (ACHN): 85.3%; growth at 10 µM (DU-145): 110%; growth at 10 µM (MCF7): 93.8%; growth at 10 µM (MDA-MB-231): 85.9%; growth at 10 µM (T47D): 74.1%; growth at 10 µM (MDA-MB-468): 51.1%
